Screening results deposited in PubChem by The Scripps Research Institute Molecular Screening Center.
rCAG binder: molecules binding r(CAG) RNA repeats; r(CAG) RNA repeat, TO-PRO-1 dye displacement fluorescence; inhibition, % at 3 µM; 1.3% of 370,000 active;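 active = inhibition above the plate cutoff, the mean of all test compounds on that plate plus 3 SD, cut at about 35% in these data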;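 note: 0% = DMSO alone and 100% = 100 µM mitoxantrone as full dye displacement; higher means more dye released from RNA so lower well fluorescence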
mABHD4 FP: inhibits mouse alpha/beta hydrolase domain 4; Q8VD66; purified mABHD4, FP-Rh probe fluorescence polarization; inhibition, % at 8.92 µM; 0.54% of 370,000 active; AID 720543;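 active = inhibition exceeding the mean over every tested compound plus 3 SD, cut at about 30% in these data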;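 note: 0% = plate median of compound wells and 100% = S159A mutant with DMSO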
Target sequence (Q8VD66 whole entry, looked up, the tested form may be a part): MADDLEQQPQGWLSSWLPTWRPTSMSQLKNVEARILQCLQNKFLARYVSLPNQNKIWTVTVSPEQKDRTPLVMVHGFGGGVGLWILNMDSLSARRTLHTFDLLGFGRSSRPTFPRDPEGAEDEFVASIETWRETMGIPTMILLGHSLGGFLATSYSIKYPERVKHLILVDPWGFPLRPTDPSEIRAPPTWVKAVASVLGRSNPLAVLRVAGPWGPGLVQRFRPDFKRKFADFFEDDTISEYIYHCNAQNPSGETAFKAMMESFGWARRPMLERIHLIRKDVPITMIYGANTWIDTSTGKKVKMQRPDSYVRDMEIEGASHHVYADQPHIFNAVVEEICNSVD
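Assay system: mABHD4 protein; medium: HEPES pH 7.0, NaCl, Pluronic buffer; dosing: 8.92 µM, single dose; schedule: 45 min + 60 min at 25 °C; signal: FP readout, ex 525 nm / em 598 nm; read-out: normalized percent inhibition of probe labeling; repeats: single replicate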
HTRA1 inh: inhibitors of human serine peptidase HTRA1 | Q92743 | recombinant HTRA1, FP-rhodamine activity-based probe, fluorescence polarization | inhibition, % at 5.96 µM | 0.5% of 340,000 active | AID 504803; in the data active = inhibition above about 36%;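 note: 0% = enzyme with DMSO and 100% = wells lacking enzyme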
SIAE primary: human SIAE inhibition, primary screen; SIAE FP-Rh probe binding, fluorescence polarization; inhibition, % at 9.66 µM; 0.69% of 370,000 active; AID 1053197;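 active = inhibition above a cutoff: mean of compounds within the control limits plus 3 SD of those, cut at about 17% in these data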;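 note: 0% = plate median of compound wells and 100% = probe without SIAE protein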
PRMT1 inh: PRMT1 (human) inhibition, primary screen; recombinant PRMT1, activity-based probe fluorescence polarization; inhibition, % at 2.79 µM; Q99873; 1.3% of 370,000 active;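 active = inhibition above about 21% made by adding two undisclosed values, limit read from the data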
HTRA1 conf: HTRA1 (human) inhibition, confirmation. AID 540248. recombinant HTRA1, FP-rhodamine activity-based probe, fluorescence polarization. 66% of 1,600 active. inhibition, % at 5.96 µM. shares compounds with HTRA1 inh;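 active = mean inhibition over three repeats above a set limit taken from the earlier primary screen, cut at about 37% in these data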;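 note: 0% = HTRA1 with DMSO and 100% = wells lacking HTRA1; inhibitors block probe binding so polarization drops and inhibition rises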
Starred values were filed as active, the others as inactive; nt = no result given; + = active, no number. A selection: hits, their analogues and other compounds. The true share with any hit is near 3.3%.

SMILES	rCAG binder	mABHD4 FP	HTRA1 inh	SIAE primary	PRMT1 inh	HTRA1 conf
COc1ccccc1N1CCN(C(=O)COc2cc(C)cc(C)c2)CC1	-9	4	-2	0	5	nt
CN(C)C(=O)c1cc(C(=O)c2ccccc2Cl)c[nH]1	-3	-4	2	6	1	nt
CC(C)(C)N(Cc1ccccc1)C(=O)COC(=O)C1CCN(c2ccc(C(F)(F)F)cn2)CC1	2	-2	-15	-6	-2	nt
O=c1nc(/C=C/c2ccc(O)c(O)c2)oc2ccccc12	nt	nt	72*	nt	nt	76*
Cc1cccn2c(CNCCCn3ncc4ccccc43)c(C(=O)N3CCCCC3)nc12	-9	6	-3	0	7	nt
COC(=O)[C@]12C[C@H](CC(=O)NCCc3ccccc3OC)C(=O)N(CCC3=CCCCC3)C1=C[C@H](C(C)(C)C)O[C@@H]2C	8	-9	nt	2	1	nt
O=c1cc2oc3cc(O)c(O)cc3c(-c3ccccc3O)c-2cc1O	nt	nt	60*	nt	nt	127*
Oc1c(I)cc(Cl)c2cccnc12	7	27	54*	17	-2	87*
Oc1ccc(N=Cc2ccc(O)c(O)c2)cc1	nt	nt	57*	nt	nt	52*
Nc1[nH]c(C(=O)c2ccc(Br)cc2)c(-c2ccccc2)c1C(=O)NCCc1c[nH]c2ccccc12	12	10	nt	12	-4	nt
N/C(Cc1ccc(Cl)c(Cl)c1)=N\OC(=O)c1ccc(Br)o1	-2	-3	+	-5	2	-5
Oc1ccc(-c2csc(Nc3ncccn3)n2)cc1O	32	14	54*	-2	9	59*
Cc1cc(O)cc(=O)n1-c1cc(Cl)cc(Cl)c1	6	-10	nt	0	-2	nt
COc1ccccc1/C=C1\SC(=S)N(CCC(=O)NNC(=O)c2ccccc2O)C1=O	nt	nt	39*	nt	nt	68*
O=C1C=C(N2CCN(c3ccccn3)CC2)C(=O)c2c(O)ccc(O)c21	5	13	38*	6	2	49*
CCN(C(=O)COC(=O)c1ccc2[nH]c3c(c2c1)CCCC3)C1CCS(=O)(=O)C1 (stereo unspecified)	3	-4	-2	-2	4	nt
O=C(CCCN1C(=O)/C(=C/c2cccs2)SC1=S)NNC(=O)c1ccccc1O	4	8	57*	-9	-3	72*
CCCC(=O)NC(c1ccco1)c1cc([N+](=O)[O-])c2cccnc2c1O (stereo unspecified)	15	19	50*	0	18	66*
COc1ccc(OC)c(-c2oc3ccccc3c(=O)c2O)c1	0	1	5	6	0	nt
CS(=O)(=O)n1nc(C(=O)N2CCOCC2)nc1N	-2	-5	8	8	-3	nt
NC(=S)N/N=C/c1c[nH]c2ccccc12	7	7	0	9	6	nt
CC(C)c1ccc2c(c1)C1(NN=C(c3ccccc3)S1)C(=O)N2 (stereo unspecified)	23	5	46*	4	5	66*
CSC1=NSC2=NC(=O)/C(=C\c3cccs3)C(=N)N12	13	-7	-4	-12	1	nt
Cc1nnc(-c2ccccc2)c(=O)n1/N=C/c1c(O)ccc2ccccc12	16	9	37*	15	-5	35
O=C(Nc1nnc(-c2ccc3c(c2)CCCC3)o1)c1c(F)cccc1F	25	-9	10	-3	0	nt
C=C(C)CNC(=S)N/N=C1\CCCCc2ccccc21	-3	13	-13	9	2	nt
COc1cc(/C=N/n2c(-c3ccc4c(c3)NC(=O)CO4)csc2=Nc2cccc(C)c2)ccc1O	16	21	44*	41*	3	82*
CC1(C)CC(=O)C=C(Nc2ccccc2NC(=O)c2cc(F)cc(F)c2)C1	0	-3	nt	7	-5	nt
